These results are taken from ChEMBL document CHEMBL1137990, “Design and synthesis of novel indole beta-diketo acid derivatives as HIV-1 integrase inhibitors” (J Med Chem, 2004).

One data set relates to CEM-SS. Kind of data set: Cytotoxic concentration against HIV-1 was evaluated in human T-cell line CEM-SS. It counts as functional. The procedure, abridged:
(§1)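 CEM-SS human T cells at 5 × 10³ cells/well infected with HIV-1 RF (MOI 0.3). Serial compound dilutions added at once; cultured 6 days at 37 °C, 5% CO₂. Viability read by XTT (0.2 mg/mL, 4 h) absorbance at 450 nm. AZT and dextran sulfate run as controls. Toxicity measured on the same plate in uninfected CEM-SS cells.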

The target in data set [1] is T1, Human immunodeficiency virus type 1 integrase (Human immunodeficiency virus 1, UniProt Q7ZJM1). Kind of data set: Inhibitory concentration against HIV-1 integrase mediated strand transfer reaction. The procedure, abridged: (§2)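 Wild-type IN at 200 nM final, preincubated with inhibitor for 30 min at 30 °C in buffer of 50 mM NaCl, 1 mM HEPES pH 7.5, 50 µM EDTA, 50 µM DTT, 10% glycerol, 7.5 mM MnCl₂, 0.1 mg/mL BSA, 10 mM 2-mercaptoethanol, 10% DMSO, 25 mM MOPS pH 7.2. Then 20 nM 5′-³²P-labeled linear oligonucleotide substrate added, 1 h more; quenched with formamide/EDTA loading dye; products resolved on gel.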
T1 sequence (Q7ZJM1 whole entry): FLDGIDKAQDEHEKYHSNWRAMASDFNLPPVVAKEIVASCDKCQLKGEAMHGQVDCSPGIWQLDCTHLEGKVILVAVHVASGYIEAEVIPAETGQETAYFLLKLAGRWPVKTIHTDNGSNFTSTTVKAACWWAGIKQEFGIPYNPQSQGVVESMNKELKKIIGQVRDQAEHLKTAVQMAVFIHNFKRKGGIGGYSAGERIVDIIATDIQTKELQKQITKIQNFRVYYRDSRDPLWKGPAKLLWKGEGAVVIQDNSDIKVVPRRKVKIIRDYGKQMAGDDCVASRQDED

In data set [2] the target is T1, Human immunodeficiency virus type 1 integrase. Description: Inhibitory concentration against HIV-1 integrase mediated 3' processing reaction. The procedure, abridged:
as §2

In data set [3] the target is Human immunodeficiency virus type 1 integrase (Human immunodeficiency virus 1) (UniProt Q7ZJM1). Kind of data set: Selectivity index against HIV-1 integrase.
Human immunodeficiency virus type 1 integrase (Human immunodeficiency virus 1), sequence (Q7ZJM1 as listed by the source): as the sequence (Q7ZJM1 whole entry) above
Data set [4] relates to Human immunodeficiency virus 1. Description: Effective concentration required for the inhibition of HIV-1 cytopathic effect. It counts as functional, organism-based. The procedure, abridged:
as §1
In general terms: Protection from cytopathic effect is a common read-out in antiviral testing.

Data set [5] is described as follows: Therapeutic index is the ratio of CC50 to that of EC50. Conditions: human; read-out: Therapeutic index. The procedure, abridged:
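CC50/EC50 ratio, both values from the same plate. CEM-SS cells were infected with HIV-1 RF (MOI 0.3) or left uninfected, with serial compound dilutions. Cultures ran 6 days at 37 °C. Viability was read by XTT absorbance at 450 nm.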

In general, CC50 refers to the concentration giving 50% cytotoxicity. A higher CC50 goes with better tolerance by the cells. As a reminder, the IC50 is the concentration at which inhibition is half-maximal. Usually EC50 stands for the concentration at which the effect is half-maximal.

A value given as a limit tells only on which side of the number the result lay.

Molecule `CCn1c(C(=O)CC(=O)C(=O)OC)cc2cc3c(cc21)OCO3` yielded a half-maximal cytotoxic concentration (CC50) in the data set on CEM-SS of 75 µM. Further, the IC50 in data set [1] was found to be 65 µM; in data set [2] it was 85 µM. Also, the Selectivity index in data set [3] was 1.3. The concentration giving a half-maximal response (EC50) in data set [4] was more than 75 µM.

For `CCn1c(/C(O)=C/C(=O)C(=O)O)cc2ccccc21`, it took 110 µM to reach half-maximal cytotoxicity in the data set with CEM-SS (CC50). Moreover, the IC50 in data set [1] is 1.6 µM; in data set [2], 16 µM. For the same molecule, in data set [3], the Selectivity index is 10. In addition, the EC50 in data set [4] is more than 110 µM.

In the data set on CEM-SS, `CCn1cc(/C(O)=C/C(=O)C(=O)O)c2ccccc21` showed a CC50 of 108 µM. Further, the selectivity ratio in data set [5] amounted to 12. The IC50 came out at 3 µM in data set [1] and 93 µM in data set [2]. In data set [3], this molecule yielded a Selectivity index of 31. Further, in data set [4], the half-maximal effective concentration (EC50) worked out at 9 µM.

The molecule `O=C(O)C(=O)/C=C(\O)c1cc2cc3c(cc2n1Cc1ccccc1)OCO3` showed a CC50 in the data set with CEM-SS of 3.8 µM. Besides, the IC50 came out at 2 µM in data set [1] and 35 µM in data set [2]. Further, the Selectivity index in data set [3] is 17. Besides, the concentration giving a half-maximal response (EC50) in data set [4] was more than 3.8 µM.

On to `CCn1c(C(=O)CC(=O)C(=O)OC)cc2ccccc21`, for which half-maximal cytotoxicity in the data set on CEM-SS (CC50) was put at 60 µM. Moreover, the EC50 in data set [4] was more than 60 µM.

In the data set on CEM-SS, `Cn1cc(/C(O)=C/C(=O)C(=O)O)c2ccccc21` gave a CC50 of more than 200 µM. In data set [5], the selectivity ratio was more than 5.4. Further, the IC50 in data set [1] is 2 µM; in data set [2] it was 100 µM. Besides, the Selectivity index in data set [3] was determined as 50. In addition, the 50% effective concentration (EC50) in data set [4] is 37 µM.

As for `COC(=O)C(=O)CC(=O)c1cc2ccccc2n1C`, in the data set on CEM-SS, the CC50 was 106 µM. Moreover, the IC50 in data set [1] stood at 45 µM; in data set [2], 100 µM. The molecule also registered a Selectivity index in data set [3] of 2. In data set [4], this molecule showed an EC50 of more than 106 µM.

On to `Cn1c(/C(O)=C/C(=O)C(=O)O)cc2ccccc21`, for which, in the data set with CEM-SS, the CC50 is 81 µM. Besides, the values for the IC50 in data set [1] and in data set [2] were 6 µM and 50 µM, respectively. Moreover, the Selectivity index in data set [3] was 8. The concentration for a half-maximal effect (EC50) in data set [4] is more than 81 µM.

`CCn1cc(/C(O)=C/C(=O)C(=O)O)c2cc3c(cc21)OCO3`: in the data set on CEM-SS, the cytotoxic concentration (CC50) is more than 200 µM. Also, in data set [5], the selectivity ratio was more than 1.6. The IC50 was found to be 3 µM in data set [1] and 45 µM in data set [2]. The molecule also displayed a Selectivity index in data set [3] of 15. For the same molecule, the response in data set [4] was half-maximal at 123 µM (EC50).

In the case of `CCn1cc(C(=O)CC(=O)C(=O)OC)c2ccccc21`, the CC50 with CEM-SS was more than 200 µM. Besides, the selectivity ratio in data set [5] is more than 10.5. The values for the IC50 in data set [1] and in data set [2] were 26 µM and more than 100 µM, respectively. In data set [3], this molecule had a Selectivity index of more than 3.8. Moreover, the response in data set [4] was half-maximal at 19 µM (EC50).

In the data set with CEM-SS, `Cn1cc(/C(O)=C/C(=O)C(=O)O)c2cc3c(cc21)OCO3` displayed a CC50 of 108 µM. For the same molecule, the IC50 in data set [1] turned out to be 3 µM; in data set [2], 100 µM. The same molecule showed a Selectivity index in data set [3] of 33. Besides, the EC50 in data set [4] was more than 108 µM.

In the case of `CCn1c(/C(O)=C/C(=O)C(=O)O)cc2cc3c(cc21)OCO3`, the CC50 in the data set with CEM-SS was 57 µM. Moreover, the IC50 in data set [1] stood at 5 µM; in data set [2], 55 µM. Further, the Selectivity index in data set [3] turned out to be 11. The EC50 in data set [4] is more than 57 µM.

In the case of `COC(=O)C(=O)CC(=O)c1cn(C)c2cc3c(cc12)OCO3`, half-maximal cytotoxicity in the data set on CEM-SS (CC50) was put at 31 µM. The IC50 in data set [1] was 60 µM; in data set [2], more than 100 µM. The Selectivity index in data set [3] was more than 1.6. The molecule further came in with an EC50 in data set [4] of more than 31 µM.

As to `COC(=O)C(=O)CC(=O)c1cc2cc3c(cc2n1C)OCO3`, in the data set on CEM-SS, the CC50 was more than 200 µM. The IC50 in data set [1] was 50 µM; in data set [2] it was 100 µM. For the same molecule, the Selectivity index in data set [3] is 2. The molecule also returned an EC50 in data set [4] of more than 200 µM.

Regarding `O=C(O)C(=O)/C=C(\O)c1cc2ccccc2n1Cc1ccccc1`, the IC50 in data set [1] stood at 1 µM; in data set [2] it was 20 µM. For the same molecule, the Selectivity index in data set [3] is 20.

In turn, `Cn1c(/C(O)=C/C(=O)C(=O)O)cc2cc3c(cc21)OCO3` came in with a CC50 in the data set with CEM-SS of more than 200 µM. The values for the IC50 in data set [1] and in data set [2] were 2 µM and 11 µM, respectively. This molecule also displayed a Selectivity index in data set [3] of 5. The molecule also showed a half-maximal effective concentration (EC50) in data set [4] of more than 200 µM.

With `O=C(O)C(=O)/C=C(\O)c1cn(Cc2ccccc2)c2ccccc12`, the IC50 came to 1 µM in data set [1] and 12 µM in data set [2]. Further, in data set [3], the Selectivity index was found to be 12.

`COC(=O)C(=O)CC(=O)c1cc2cc3c(cc2n1Cc1ccccc1)OCO3` yielded a CC50 in the data set with CEM-SS of 1.1 µM. For the same molecule, the IC50 came out at 14 µM in data set [1] and 100 µM in data set [2]. This molecule showed a Selectivity index in data set [3] of 7. In data set [4], this molecule had an EC50 of more than 1.1 µM.
